Assay results: article PMC5743405 (International Journal of Oncology, 2017)
Values joined by “and” are separate entries in the source; they are usually repeats but may differ in a detail not shown here. Equal values may be shown once. “Also recorded” adds a separate entry of the source.

What was measured:
GPCR receptors = assay: PathHunter β-arrestin gpcrMAX panel, agonist mode; format: cell-based; conditions: summary of Table I
How it was run: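 β-Arrestin fused to the EA fragment and GPCR fused to the ED fragment; recruitment restores β-galactosidase, read by chemiluminescence. % agonist = 100 × (mean test − mean vehicle)/(mean max control ligand − mean vehicle). Hit requires >30% activity and mean RLU above baseline + 3 × baseline SD.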

ADCYAP1R1 = assay: PathHunter β-arrestin; format: cell-based; conditions: 6 μM
How it was run: (§1)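 β-Arrestin recruitment assay: the enzyme acceptor is fused to β-arrestin and the ED fragment to the GPCR. Recruitment restores β-galactosidase, read by chemiluminescence. % activity = 100% × (test − vehicle)/(max control ligand − vehicle). % inhibition = 100% × (1 − (test − vehicle)/(EC80 control − vehicle)). An agonist hit needs >30% activity and RLU > baseline + 3×SD. An antagonist hit needs >35% inhibition and RLU < EC80 RLU − 3×SD.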

BDKRB1 = assay: PathHunter β-arrestin; format: cell-based; conditions: 6 μM
How it was run: as §1

C5L2 = assay: PathHunter β-arrestin; format: cell-based; conditions: antagonist mode, 6 μM
How it was run: as §1

CCR2 = assay: PathHunter β-arrestin; format: cell-based; conditions: antagonist mode, 6 μM
How it was run: as §1

CCR6 = assay: PathHunter β-arrestin; format: cell-based; conditions: antagonist mode, 6 μM
How it was run: (§2)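 Engineered cells express the receptor fused to one β-galactosidase fragment (ED) and β-arrestin fused to the complementing fragment (EA). Receptor activation recruits β-arrestin, which restores enzyme activity, and this is read by chemiluminescence (RLU). Agonist % activity is 100% × (test − vehicle)/(maximal control ligand − vehicle). Antagonist mode is challenged with an EC80 control agonist, and % inhibition is 100% × (1 − (test − vehicle)/(EC80 − vehicle)). Hits require >30% activity or >35% inhibition, plus a 3×SD RLU margin.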

CXCR2 = assay: PathHunter β-arrestin; format: cell-based; conditions: 6 μM
How it was run: as §2

CXCR4 = assay: PathHunter β-arrestin; format: cell-based; conditions: 6 μM
How it was run: as §2

CXCR5 = assay: PathHunter β-arrestin; format: cell-based; conditions: 6 μM
How it was run: as §2

CXCR6 = assay: PathHunter β-arrestin; format: cell-based; conditions: 6 μM
How it was run: as §2

DRD1 = assay: PathHunter β-arrestin; format: cell-based; conditions: antagonist mode, 6 μM
How it was run: as §2

DRD4 = assay: PathHunter β-arrestin; format: cell-based; conditions: 6 μM
How it was run: as §2

EDNRB = assay: PathHunter β-arrestin; format: cell-based; conditions: antagonist mode, 6 μM
How it was run: as §2

F2RL1 = assay: PathHunter β-arrestin; format: cell-based; conditions: antagonist mode, 6 μM
How it was run: as §2

F2RL3 = assay: PathHunter β-arrestin; format: cell-based; conditions: 6 μM
How it was run: as §2

GPR109B = assay: PathHunter β-arrestin; format: cell-based; conditions: 6 μM
How it was run: (§3)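 Vendor-run (DiscoveRx) PathHunter enzyme fragment complementation. β-Arrestin carries the EA fragment and the receptor carries ED; recruitment restores β-gal activity, read by chemiluminescence (RLU). Agonist % activity = vehicle-subtracted RLU relative to max control ligand (gpcrMAX) or to vehicle (orphanMAX). Antagonist % inhibition = 100% × (1 − vehicle-subtracted sample RLU / vehicle-subtracted EC80 agonist control RLU).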

GPR92 = assay: PathHunter β-arrestin; format: cell-based; conditions: 6 μM
How it was run: as §3

MC1R = assay: PathHunter β-arrestin; format: cell-based; conditions: 6 μM
How it was run: as §3

MC4R = assay: PathHunter β-arrestin; format: cell-based; conditions: 6 μM
How it was run: as §3

NPBWR1 = assay: PathHunter β-arrestin; format: cell-based; conditions: agonist mode, 6 μM
How it was run: as §3

NPSR1B = assay: PathHunter β-arrestin; format: cell-based; conditions: agonist mode, 6 μM
How it was run: as §3

PTAFR = assay: PathHunter β-arrestin; format: cell-based; conditions: 6 μM
How it was run: (§4)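 β-Arrestin recruitment to GPCR read by β-galactosidase fragment complementation and chemiluminescence. Agonist: % = 100 × (test − vehicle)/(max control ligand − vehicle), hit at >30% and RLU > baseline + 3 SD. Antagonist, against EC80 agonist: % inhibition = 100 × (1 − (test − vehicle)/(EC80 − vehicle)), hit at >35% and RLU < EC80 − 3 SD.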

PTGFR = assay: PathHunter β-arrestin; format: cell-based; conditions: antagonist mode, 6 μM
RXFP3 = assay: PathHunter β-arrestin; format: cell-based; conditions: 6 μM
How it was run: as §4

TLR2 [1] = assay: western blot, JJ012 cells; format: cell-based, human; conditions: vs untreated control, overnight incubation
How it was run: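 JJ012 cells seeded at 1×10^6 cells/ml in 6-well clusters and incubated overnight at 37°C, 5% CO2 with or without test compound. Lysed with protease inhibitor (1:100) and centrifuged at 15,000 × g, 4°C. Protein loaded at 20 μg/lane with reducing agent, run on polyacrylamide gel, transferred to PVDF, probed with rabbit anti-TLR primaries and HRP-linked secondaries.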

TLR4 = assay: western blot, JJ012 cells; format: cell-based, human; conditions: vs untreated control, overnight incubation
TLR2 [2] = assay: RT2 qPCR primer assay, JJ012 cells; format: cell-based, human; conditions: 1 μg/ml PRP-1
How it was run: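 RNA was extracted, checked by spectrophotometry and reverse-transcribed. Custom RT2 SYBR-Green primer assays were run on three samples in technical triplicate. Ct was normalised to mean GAPDH/ACTB, ΔΔCt taken versus control, and fold change = 2^−ΔΔCt.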

mTOR kinase (mTORC1) = conditions: chondrosarcoma; ref [4],[5]; cited from earlier work
[3] = ref [61]; cited from earlier work
[4] = system: tumor suppressor miRNAs and onco-miRNAs; conditions: JJ012 cell line; ref [7]; cited from earlier work

## Proline rich polypeptide 1 [PRP-1]
GPCR receptors
  GPCR coupling, agonist mode: no indication that PRP-1 was G protein coupled
ADCYAP1R1; agonist mode
  % Activity: 1%
ADCYAP1R1; antagonist mode
  % Inhibition: −6%
BDKRB1; agonist mode
  % Activity: 1%
BDKRB1; antagonist mode
  % Inhibition: −8%
C5L2
  % Inhibition: −5%
CCR2
  % Inhibition: −3%
CCR6
  % Inhibition: 2%
CXCR2; agonist mode
  % Activity: 1%
CXCR2; antagonist mode
  % Inhibition: −3%
CXCR4; agonist mode
  % Activity: 2%
CXCR4; antagonist mode
  % Inhibition: 2%
CXCR5; agonist mode
  % Activity: 1%
CXCR5; antagonist mode
  % Inhibition: −8%
CXCR6; agonist mode
  % Activity: 2%
CXCR6; antagonist mode
  % Inhibition: −6%
DRD1
  % Inhibition: −5%
DRD4; agonist mode
  % Activity: 3%
DRD4; antagonist mode
  % Inhibition: −2%
EDNRB
  % Inhibition: −1%
F2RL1
  % Inhibition: 3%
F2RL3; agonist mode
  % Activity: −1%
F2RL3; antagonist mode
  % Inhibition: −1%
GPR109B; agonist mode
  % Activity: 1%
GPR109B; antagonist mode
  % Inhibition: −6%
GPR92; agonist mode
  % Activity: 1%
GPR92; antagonist mode
  % Inhibition: 12%
MC1R; agonist mode
  % Activity: −2%
MC1R; antagonist mode
  % Inhibition: −2%
MC4R; agonist mode
  % Activity: −1%
MC4R; antagonist mode
  % Inhibition: −6%
NPBWR1
  % Activity: 3%
NPSR1B
  % Activity: 2%
PTAFR; agonist mode
  % Activity: 1%
PTAFR; antagonist mode
  % Inhibition: −8%
PTGFR
  % Inhibition: 1%
RXFP3; agonist mode
  % Activity: 6%
RXFP3; antagonist mode
  % Inhibition: −3%
TLR2 [1]
  protein expression: strong upregulation; also recorded: upregulated protein expression of TLR1 and TLR2 in dose-dependent manner
TLR4
  protein expression: PRP-1 did not have any effect
TLR2 [2]; P<0.0001, 2^−∆∆Ct, normalized to GAPDH, ACTB
  fold upregulation (∆∆Ct): 5.26 fold and > 5 fold
TLR2 [2]; heat map, vs nontreated control, technical triplicates
  gene expression: high expression
mTOR kinase (mTORC1)
  mTOR kinase (mTORC1) inhibition: mTOR kinase (mTORC1) inhibitor in chondrosarcoma
[3]
  antibacterial properties: antibacterial properties
[4]
  miRNA regulation: upregulate tumor suppressor miRNAs and downregulate onco-miRNAs
